The values below come from ChEMBL document CHEMBL1177808, “Benzofuran-substituted urea derivatives as novel P2Y(1) receptor antagonists” (Bioorg Med Chem Lett, 2010).

pIC50, pKi: −log10 of the molar value.

Test [1] deals with T1, P2Y purinoceptor 1 (Homo sapiens, UniProt P47900). In words: Antagonist activity at P2Y1 expressed in HEK293 cells by FLIPR assay. In kind it is functional, cell-based. The method, boiled down: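 HEK-293 MSRII cells (endogenous P2Y1) grown in DMEM/F12 with 10% FBS, plated 20,000/well, cultured 48 h. Loaded with calcium 3 dye in HBSS pH 7.4 plus 2.5 mM probenecid, 1 h, 37 °C. Calcium flux read on FLIPR; IC50 from non-linear regression; at least three determinations.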

For test [2], the target named is T1, P2Y purinoceptor 1. In words: Displacement of [33P]2-MeS-ADP from human P2Y1 receptor expressed in human U2OS cells by scintillation counting. In kind it is cell-based. The essentials: (§1)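 Membranes from BacMam-transduced U2OS cells expressing human P2Y1, 0.5 µg prebound to 0.5 mg WGA-SPA beads. Radioligand 150 pM [33P]-2-MeS-ADP in 15 mM Hepes, 145 mM NaCl, 0.1 mM MgCl2, 5 mM EDTA, 5 mM KCl, with test compound dilutions or DMSO. Incubated 1 h at room temperature, centrifuged at 2000g, SPA counts read. At least three determinations.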

Test [3] concerns Platelet. In words: Inhibition of ADP-mediated alpha granule release in human platelet assessed as inhibition of P-selectin expression at 10 uM by flow cytometry. In kind it is functional. The method, boiled down:
(§2)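 Human PRP from drug-free volunteers (EDTA 10 mM, 300g 4 min), diluted 1:50 in Hepes-modified Tyrode's buffer pH 7.4. Compound or DMSO added, then immediately ADP 300 nM for 5 min. PE-anti-CD62P for 15 min, fixed 30 min in 2% paraformaldehyde, P-selectin read by flow cytometry.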
For orientation: In flow cytometry, cells or beads pass a laser one at a time.

Test [4] concerns the target T1, P2Y purinoceptor 1. In words: Displacement of [33P]2-MeS-ADP from human P2Y1 receptor expressed in human U2OS cells at 10 uM by scintillation counting. In kind it is cell-based. The essentials: as §1
The test system of test [5] is Platelet. The experiment in a line: Inhibition of ADP-mediated alpha granule release in human platelet assessed as inhibition of P-selectin expression by flow cytometry. In kind it is functional, cell-based. The essentials:
as §2

T1 sequence (P47900 whole entry): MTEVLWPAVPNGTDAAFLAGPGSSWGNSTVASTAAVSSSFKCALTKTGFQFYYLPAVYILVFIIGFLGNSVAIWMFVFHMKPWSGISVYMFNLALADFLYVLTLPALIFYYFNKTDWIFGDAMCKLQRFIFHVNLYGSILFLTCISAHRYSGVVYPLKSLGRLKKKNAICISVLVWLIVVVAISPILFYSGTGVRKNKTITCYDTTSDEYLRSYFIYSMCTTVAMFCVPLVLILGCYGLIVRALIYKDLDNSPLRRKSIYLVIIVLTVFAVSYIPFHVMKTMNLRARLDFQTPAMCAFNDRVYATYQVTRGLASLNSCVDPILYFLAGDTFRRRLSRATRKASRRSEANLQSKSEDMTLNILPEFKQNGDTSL

A word on the pIC50: it is −log10 of the IC50, conventionally taken in molar units. With `O=C(Nc1ccc(OC(F)(F)F)cc1)Nc1cccc2cc(-c3cccc(C(F)(F)F)c3)oc12`, the negative-log IC50 (pIC50) in test [1] was under 4.60.

Broadly, the pKi is the Ki on a negative log10 scale, so that one unit is a factor of ten. High values mean a low Ki, low ones a high Ki. Compound `CCCCOc1ccc(NC(=O)Nc2cccc3cc(-c4ccccc4C(C)C)oc23)cc1` showed a pKi in test [2] of 6.19. In addition, the pIC50 in test [1] was 5.70.

In general, inhibition refers to the drop in the measured response relative to a control, in per cent. As to `Cc1ccc(NC(=O)Nc2cccc3cc(-c4ccccc4C(C)C)oc23)cc1C(F)(F)F`, the inhibition at 10 µM in test [3] amounted to 79%. Besides, in test [1], the negative logarithm of the IC50 (pIC50) is 5.80. The inhibition in test [4] worked out at 69%.

`CC(C)Oc1ccccc1-c1cc2cccc(NC(=O)Nc3ccc(OC(F)(F)F)cc3)c2o1` had a negative logarithm of the IC50 (pIC50) in test [1] of under 4.60.

`CC(C)c1ccccc1-c1cc2cccc(NC(=O)Nc3ccc(Cl)cc3)c2o1`: the pKi in test [2] was 6.12. This compound also showed a negative logarithm of the IC50 (pIC50) in test [1] of 5.70.

As to `O=C(Nc1ccc(OC(F)(F)F)cc1)Nc1cccc2cc(-c3ccccc3C(F)(F)F)oc12`, the pKi in test [2] was 5.60. In test [1], this compound had a pIC50 of 5.20.

`CCCCCc1ccc(NC(=O)Nc2cccc3cc(-c4ccccc4C(C)C)oc23)cc1` showed a pKi in test [2] of 6.85. This compound had a negative logarithm of the IC50 (pIC50) in test [1] of 6.20.

In turn, `CC(C)c1ccccc1-c1cc2cccc(NC(=O)Nc3cccc(C(F)(F)F)c3)c2o1` had a negative logarithm of the IC50 (pIC50) in test [1] of 5.30. The inhibition in test [4] was 60%.

In test [1], `CC(C)c1ccccc1-c1cc2cccc(NC(=O)Nc3ccc(N(C)C)cc3)c2o1` showed a pIC50 of 4.80.

`O=C(Nc1ccc(OC(F)(F)F)cc1)Nc1cccc2cc(-c3ccccc3Cl)oc12` gave a negative logarithm of the IC50 (pIC50) in test [1] of under 4.60.

For `CC(C)(C)c1ccccc1-c1cc2cccc(NC(=O)Nc3ccc(OC(F)(F)F)cc3)c2o1`, the negative-log Ki (pKi) in test [2] was 6.40. Besides, the pIC50 in test [1] was 5.40.

In test [2], `CC(C)c1ccccc1-c1cc2cccc(NC(=O)Nc3ccc(OC(F)(F)F)cc3)c2o1` had a pKi of 6.22. The inhibition at 10 µM in test [3] is 49%. This compound had a pIC50 in test [1] of 5.40.

On to `CC(C)c1ccccc1-c1cc2cccc(NC(=O)Nc3ccc(C(C)(C)C)cc3)c2o1`, for which the inhibition at 10 µM in test [3] is 100%. Moreover, the pIC50 in test [1] is 5.89; in test [5], 6.52. Further, the inhibition in test [4] amounted to 72%.
